# Screens: PubChem BioAssay, Johns Hopkins Ion Channel Center
# In the library only some 2.3% were active in any assay of this set; here they are far more common.
# TRPC4 agonist: activators of mouse TRPC4 channel, primary screen, Fluo4 calcium, HEK293 TRPC4beta/mu-opioid cells | Short transient receptor potential channel 4 (Mus musculus), Q9QUQ5 | Fluo4 calcium fluorescence; hits give high values | B-score at 10 µM | 0.49% of 310,000 active | AID 2237, 2010;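 active = B-score above 5 SD of library B-scores, and initial fluorescence ratio not above library mean plus 5 SD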;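 note: positive B-score marks a calcium rise read as TRPC4 activation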
# Target sequence (Q9QUQ5 whole entry, looked up): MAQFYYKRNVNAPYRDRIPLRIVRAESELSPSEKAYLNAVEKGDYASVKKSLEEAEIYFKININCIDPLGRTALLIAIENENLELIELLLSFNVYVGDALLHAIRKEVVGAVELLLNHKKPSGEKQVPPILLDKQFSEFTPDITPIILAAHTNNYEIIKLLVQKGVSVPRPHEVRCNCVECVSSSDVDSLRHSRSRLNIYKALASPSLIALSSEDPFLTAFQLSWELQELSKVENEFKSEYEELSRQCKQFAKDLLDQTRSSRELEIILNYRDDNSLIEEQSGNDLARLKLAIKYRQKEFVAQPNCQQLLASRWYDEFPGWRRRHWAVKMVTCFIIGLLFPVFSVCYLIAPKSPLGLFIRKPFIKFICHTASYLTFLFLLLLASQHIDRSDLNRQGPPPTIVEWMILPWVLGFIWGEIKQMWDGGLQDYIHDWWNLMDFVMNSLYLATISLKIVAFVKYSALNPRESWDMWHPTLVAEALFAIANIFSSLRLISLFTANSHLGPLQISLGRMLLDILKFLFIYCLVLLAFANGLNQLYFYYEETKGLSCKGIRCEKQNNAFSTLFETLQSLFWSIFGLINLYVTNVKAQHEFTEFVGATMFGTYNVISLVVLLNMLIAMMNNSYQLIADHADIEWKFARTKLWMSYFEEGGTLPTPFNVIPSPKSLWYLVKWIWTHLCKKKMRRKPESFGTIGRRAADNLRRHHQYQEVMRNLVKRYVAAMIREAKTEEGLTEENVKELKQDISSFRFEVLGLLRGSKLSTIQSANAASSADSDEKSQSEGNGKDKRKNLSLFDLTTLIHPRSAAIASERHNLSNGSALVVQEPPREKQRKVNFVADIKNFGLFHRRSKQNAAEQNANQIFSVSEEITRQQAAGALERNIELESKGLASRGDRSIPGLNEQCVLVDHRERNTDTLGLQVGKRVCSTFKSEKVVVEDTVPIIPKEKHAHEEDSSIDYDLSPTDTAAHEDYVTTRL
#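 System: HEK293 cells stably co-expressing mouse TRPC4beta and mu-opioid receptor; Schedule: Fluo4 dye loading 45 min at room temperature, 110 s recording; Detection: Fluo4 fluorescence, kinetic; Evaluation: B-scored integrated calcium fluorescence ratio; Controls: buffer (low) and maximal DAMGO (high).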
# TRPC6 inhibitor: mouse TRPC6 channel inhibitors, primary screen, cell-based, HEK293, membrane potential dye; Short transient receptor potential channel 6 (Mus musculus), Q61143; ACh-evoked depolarization; hits give low values; B-score at 10 µM; 1.1% of 310,000 active; AID 2553, 2010;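 active = B-score under library mean minus 3 SD, initial fluorescence not abnormally high, positive integrated signal ratio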;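 note: B-score derived from integrated fluorescence ratio over the kinetic read; more negative B-score means stronger inhibition of depolarization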
# TRPC4 potent: positive allosteric modulators of TRPC4, primary screen, cell-based, mouse TRPC4beta, HEK293 mu-opioid, Fluo-4 calcium. 0.42% of 310,000 active. Short transient receptor potential channel 4 (Mus musculus), Q9QUQ5. DAMGO EC20, Fluo-4 Ca2+ flux; hits give high values. B-score at 10 µM;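 active = B-score of calcium response area above 5 SD of library B-scores, with initial fluorescence ratio within 5 SD of library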
# TRPC6 act: mouse TRPC6 channel activators, primary screen, cell-based, HEK293, membrane potential dye; Short transient receptor potential channel 6 (Mus musculus), Q61143; HEK293-TRPC6 membrane potential dye fluorescence; hits give high values; B-score at 10 µM; 0.13% of 310,000 active; AID 2550, 2010;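 active = B-score of the integrated fluorescence ratio above library mean plus 3 SD, and starting fluorescence ratio within library mean plus 5 SD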;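 note: higher score means more depolarization so channel activation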
# TRPC4 inh: inhibitors of mouse TRPC4 channel, primary screen, Fluo4 calcium, HEK293 TRPC4beta/mu-opioid cells; Short transient receptor potential channel 4 (Mus musculus), Q9QUQ5; DAMGO-evoked Fluo4 calcium flux; hits give low values; B-score at 10 µM; 0.39% of 300,000 active; AID 2247, 2010;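 active = B-score over 3 SD under the library average, no early fluorescence shift, positive overall ratio signal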
#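 material = TRPC4beta/mu-opioid receptor HEK293 cell line | probe or stimulus = sequential submaximal and maximal DAMGO stimulation | compound dosing = one concentration per compound | measured by = Fluo4 Ca2+ flux fluorescence | evaluation = integrated fluorescence ratio relative to baseline, converted to per-well B score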
# A number is an active result; n = inactive.
SMILES,TRPC4 agonist,TRPC6 inhibitor,TRPC4 potent,TRPC6 act,TRPC4 inh
O=C(NCc1ccccc1)c1noc2c1CCCCC2,n,n,n,n,n
COc1ccc(C2=NOC(Cn3c(Cc4ccc(Cl)cc4)nc4c3c(=O)n(C)c(=O)n4C)C2)cc1 (stereo not drawn),n,n,10,n,n
CC(=O)NC(CC(=O)NCC(c1ccco1)N(C)C)c1ccccc1 (stereo not drawn),92,n,n,n,n
CCCCS(=O)(=O)N1CCC(C(=O)NCC2CCCO2)CC1 (stereo not drawn),n,n,n,n,n
Cc1ccc(NC(=O)C(C)OC(=O)Cc2c[nH]c3ccccc23)cc1 (stereo not drawn),n,n,n,n,-6
Cc1ccc(Cn2cnc3ccccc32)cc1C,n,n,n,n,n
NC(=O)c1nsc(C(=O)N(Cc2ccco2)C(C(=O)NCc2ccc(F)cc2)c2ccc(O)cc2)c1N (stereo not drawn),n,n,n,n,-6
Cc1ccc2c(c1)N(C(=O)CCC(=O)Nc1ccccc1Cl)CC(C)O2 (stereo not drawn),n,n,n,n,-8
CC(C)(C(N)=O)N1CCN(c2ncc(C(F)(F)F)cc2Cl)CC1,61,n,n,n,n
Cc1ccc(-c2c(C(=O)N/N=C/c3ccc(OC(C)C)cc3)nnn2-c2nonc2N)cc1,n,n,18,n,n
Brc1ccc(CN2CCN(Cc3c[nH]c4ccccc34)CC2)cc1,n,n,n,n,n
COC(=O)c1cn(NC(=O)c2ccccc2[N+](=O)[O-])c(=O)c2ccccc12,n,n,n,n,n
CCCCn1cnc2c(c(-c3ccccc3)c(-c3ccccc3)n2Cc2ccco2)c1=N,n,-7.5,n,n,n
CC(C)(C)c1cc(O)c(C(C)(C)C)cc1O,94,n,n,n,n
CSc1cccc(CN2CCC(Oc3ccc(C(=O)N4CCCCC4)cc3)CC2)c1,n,n,n,n,n
COC(=O)c1[nH]c2ccc(C)cc2c1NC(=O)C(C)N1CCN(C2CCCCC2)CC1 (stereo not drawn),n,n,n,n,n
Cc1cc(NCCCCO)n2c(nc3ccccc32)c1C#N,n,n,n,n,n
COC(=O)c1sc(NC(=S)NC(=O)c2ccccc2C)nc1C,49,n,n,n,n
CC(=O)N1CCN(c2ccc(S(=O)(=O)NCCN(C(C)C)C(C)C)cc2[N+](=O)[O-])CC1,n,n,n,n,n
FC(F)(F)c1cnc(N2CCN(C(=S)NCc3ccccc3)CC2)c(Cl)c1,n,n,n,n,n
Clc1ccc(SCCCCN2CCOCC2)cc1,n,n,n,n,n
COc1cc(Br)cc(C2C3=C(CCCC3=O)N(c3ccc(F)cc3)C3=C2C(=O)CCC3)c1O,n,n,70,n,n
CN1CCN(c2nc3c(c(=O)n(C)c(=O)n3C)n2Cc2ccccc2)CC1,n,n,n,n,n
Cc1ccc(NS(=O)(=O)c2cc([N+](=O)[O-])ccc2NNC(=S)Nc2cccc(Cl)c2)c(C)c1,n,n,n,n,n
Clc1ccccc1/C=C/C=N/Nc1nc(N2CCOCC2)nc(N2CCOCC2)n1,n,n,n,n,n
SMILES,TRPC4 agonist,TRPC6 inhibitor,TRPC4 potent,TRPC6 act,TRPC4 inh
CC1(C)CC(NC(=O)c2cccc(Cl)c2)CC(C)(C)N1,n,n,n,n,n
CCC(=O)Nc1cc(Cl)ccc1C(=O)O,n,n,n,n,n
CCn1c(NC(=O)c2ccccc2)nc2ccccc21,n,n,n,n,n
Cc1[nH]c2ccccc2c(=O)c1CN1CCCCCC1,n,n,n,n,n
O=C(c1ccc(OC2CCN(Cc3ccccc3C(F)(F)F)CC2)cc1)N1CCCCC1,n,n,n,n,n
Cc1ccsc1/C=N/Nc1ncc(Cl)cc1Cl,n,n,10,n,n
CC(C)c1nc(SCc2ccccn2)c2c(=O)n(C)c(=O)n(C)c2n1,52,n,n,n,n
Cc1cc(C[n+]2cc(Br)ccc2N)c2ncccc2c1,n,n,n,n,n
CC(C)(C)n1nnnc1C(c1ccc(Cl)cc1)N(Cc1cccnc1)Cc1ccco1 (stereo not drawn),n,n,42,n,n
COCCC(=O)N1CCC(Oc2ccc(C(=O)N3CCC[C@H]3CO)cc2)CC1,n,n,n,n,n
CCCCn1c(NCCO)nc2ccccc21,n,n,n,n,-6
COc1ccc(-c2nc(CS(=O)CC(=O)NCCCN3CC(C)CC(C)C3)c(C)o2)cc1OC (stereo not drawn),104,n,n,n,n
CCCCN(CCCNC(=O)c1ccc(CS(=O)(=O)c2c(Cl)cccc2Cl)o1)Cc1ccccc1,n,n,n,n,n
COc1ccccc1C1/C(=C(\O)c2ccc3c(c2)OCCO3)C(=O)C(=O)N1Cc1cccnc1 (stereo not drawn),n,n,n,n,-6
Cn1cc(-c2nc3ccccc3[nH]2)c2ccccc21,n,n,n,n,-6
O=C(CCNC(=O)c1ccccc1Cl)Nc1cc(S(=O)(=O)N2CCOCC2)ccc1N1CCCC1,n,n,n,n,n
CCOC(=O)C1=C(C)N(C)C(=S)NC1c1ccccc1 (stereo not drawn),n,n,n,n,n
CC(=O)Nc1ccc(S(=O)(=O)Nc2nc3ccccc3nc2N2CCCCCC2)cc1,n,n,12,n,n
COC(=O)[C@H](CC(C)C)NC(=O)N1CCC(C)CC1,n,n,n,n,n
COC(=O)c1ccccc1N=Nc1c(N)[nH][nH]c1=O,47,n,82,n,n
Cc1csc(NC(=O)c2sc3nc(-c4cccs4)ccc3c2N)n1,47,n,10,n,n
CN(C)C(CNC(=O)c1ccc2ccccc2c1)c1ccco1 (stereo not drawn),68,n,n,n,n
Cc1ccc(OCCCc2c(C)n[nH]c2C)cc1,n,n,n,n,n
CCCC(=O)N1CCN(Cc2ccc3c(c2)OCO3)CC1,n,n,n,n,n
CCCC1Cc2nc(N3CCCCC3)c(C#N)cc2CO1 (stereo not drawn),n,n,10,n,n
CCN(c1ccccc1)S(=O)(=O)c1cc([N+](=O)[O-])ccc1N,n,-5.6,n,n,n
COc1ccccc1CNC(=O)CN(C)S(=O)(=O)c1ccc(Br)s1,n,n,n,n,n
CCc1ccc(/C=N\n2cnnc2)cc1,n,n,n,n,n
O=C(Nc1ccc2c(c1)OCO2)N1CCN(c2ncccn2)CC1,n,n,n,n,n
